Results: PMC2885802 (Current radiopharmaceuticals, 2010)

Experiments:
Stability in PBS = type: physicochemical; conditions: 18-h period of incubation
[1] = system: receptor-positive M21 human melanoma xenografts; assay: Biodistribution study in nude mice bearing M21 xenografts; type: in vivo; conditions: for tumor uptake with co-injection of antagonist: co-injection of 200 μg unlabeled IA; for tumor uptake: 1 h after i.v. injection; for excretion route: inferred from whole-body retention
In short: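 Athymic nude mice carried s.c. right-flank xenografts from 3 × 10^6 M21 cells (grown in RPMI 1640, 10% FBS, 1% penicillin-streptomycin, 5% CO2). At about 200 mm3 tumor size, mice received i.v. 99mTc-labeled test compound (6.25 μCi, 0.231 MBq/6 pmol in PBS with 1% BSA). They were euthanized at set times for tissue %ID/g and tumor-to-organ ratios; n=4~15 per time point.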

human integrin αvβ3 = human integrin αvβ3 (Homo sapiens, UniProt P05106+P06756); assay: Receptor-binding assay; conditions: 0.8 μM αvβ3, 37 °C, 3 hrs, n = 4
Chain of human integrin αvβ3 (P06756 31-889 limits assumed): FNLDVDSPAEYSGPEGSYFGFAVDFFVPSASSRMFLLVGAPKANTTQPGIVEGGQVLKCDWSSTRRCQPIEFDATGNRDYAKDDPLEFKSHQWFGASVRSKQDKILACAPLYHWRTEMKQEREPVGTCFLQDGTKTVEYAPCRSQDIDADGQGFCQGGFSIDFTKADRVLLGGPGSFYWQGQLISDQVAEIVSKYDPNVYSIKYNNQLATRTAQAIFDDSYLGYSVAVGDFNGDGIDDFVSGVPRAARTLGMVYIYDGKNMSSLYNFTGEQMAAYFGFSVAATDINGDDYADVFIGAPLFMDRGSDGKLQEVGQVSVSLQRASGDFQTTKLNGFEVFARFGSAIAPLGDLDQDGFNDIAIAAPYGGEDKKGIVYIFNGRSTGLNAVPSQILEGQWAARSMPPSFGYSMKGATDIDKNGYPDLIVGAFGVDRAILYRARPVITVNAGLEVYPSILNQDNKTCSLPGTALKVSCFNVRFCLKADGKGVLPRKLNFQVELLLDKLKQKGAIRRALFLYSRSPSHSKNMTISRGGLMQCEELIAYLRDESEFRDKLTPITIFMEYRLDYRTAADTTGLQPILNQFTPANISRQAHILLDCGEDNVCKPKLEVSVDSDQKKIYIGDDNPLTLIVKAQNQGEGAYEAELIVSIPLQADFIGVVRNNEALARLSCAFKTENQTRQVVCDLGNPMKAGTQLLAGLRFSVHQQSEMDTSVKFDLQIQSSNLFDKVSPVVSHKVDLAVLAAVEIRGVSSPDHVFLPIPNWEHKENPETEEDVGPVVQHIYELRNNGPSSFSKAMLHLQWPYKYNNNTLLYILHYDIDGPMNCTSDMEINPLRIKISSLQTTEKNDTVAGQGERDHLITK
Chain of human integrin αvβ3 (P06756 891-1048 partner limits assumed): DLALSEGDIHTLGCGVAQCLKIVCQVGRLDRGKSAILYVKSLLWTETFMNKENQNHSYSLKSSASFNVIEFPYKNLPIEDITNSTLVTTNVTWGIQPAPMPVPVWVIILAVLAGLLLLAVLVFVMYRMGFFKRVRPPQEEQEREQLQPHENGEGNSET
Chain of human integrin αvβ3 (P05106 27-788): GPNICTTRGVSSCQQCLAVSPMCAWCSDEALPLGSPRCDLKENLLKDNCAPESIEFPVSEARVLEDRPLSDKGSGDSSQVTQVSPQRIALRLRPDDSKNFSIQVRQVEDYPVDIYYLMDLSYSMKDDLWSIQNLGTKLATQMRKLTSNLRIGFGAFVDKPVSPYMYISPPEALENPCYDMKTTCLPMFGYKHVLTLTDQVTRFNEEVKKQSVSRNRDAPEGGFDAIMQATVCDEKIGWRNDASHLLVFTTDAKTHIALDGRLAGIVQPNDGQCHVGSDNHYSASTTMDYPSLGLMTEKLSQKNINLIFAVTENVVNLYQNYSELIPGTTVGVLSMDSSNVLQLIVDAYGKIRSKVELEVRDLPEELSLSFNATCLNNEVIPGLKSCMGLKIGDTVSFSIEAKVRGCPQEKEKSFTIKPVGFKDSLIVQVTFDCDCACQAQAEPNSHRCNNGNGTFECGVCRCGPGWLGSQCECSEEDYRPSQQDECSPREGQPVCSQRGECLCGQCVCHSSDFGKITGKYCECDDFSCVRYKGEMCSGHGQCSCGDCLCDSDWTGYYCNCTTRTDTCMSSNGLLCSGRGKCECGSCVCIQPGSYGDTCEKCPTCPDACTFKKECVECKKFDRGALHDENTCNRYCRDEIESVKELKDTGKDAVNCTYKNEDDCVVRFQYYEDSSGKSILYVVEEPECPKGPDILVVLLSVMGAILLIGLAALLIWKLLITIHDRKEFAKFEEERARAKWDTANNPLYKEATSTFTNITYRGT
In short: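 Purified 99mTc-labeled test compound (1.1×10^6 cpm, <2.5 pmol) was incubated with 2.6 to 51.2 pmol human integrin αvβ3 in PBS pH 7.2 at 37 °C for 3 hrs. Non-specific binding was taken with a 250-fold molar excess of unlabeled antagonist. Bound (7 min) and free (15 min) label were separated by size-exclusion HPLC (TSK G3000SWXL).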

[2] = Stability study in mouse serum; type: in vitro ADME; conditions: 37 °C; for % of 99mTc radioactivity associated with 99mTcO4−1: mouse serum, 18 h; for % intact when incubated in serum: 18 hrs
In short: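 Purified 99mTc-labeled test compound (116 μCi, 4.29 MBq) was added to mouse serum containing 0.04% sodium azide, buffered with sodium phosphate pH 7.2, and held at 37 °C. Timed aliquots went to size-exclusion HPLC (TSK G3000SWXL; 0.067 M sodium phosphate/0.10 M KCl, pH 6.8; 1.0 ml/min) with UV and online radioactivity detection. Intact, protein-bound and 99mTcO4− fractions were measured; N ≥ 3.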

αvβ3 = αvβ3 antagonist; not measured here, no ref given; cited from earlier work
[3] = guanidino group of IAC; ref not given; cited from earlier work

Compound: ^99mTc EDDA2/HYNIC-IAC [P1]
- stability in PBS (Stability in PBS): stable
- tumor uptake value over time ([1]; 4-h period): remained relatively unchanged
- Tumor-to-organ ratio, Blood ([1]; 0.3 h): 0.90±0.20
- Tumor-to-organ ratio, Bone ([1]; 0.3 h): 1.29±0.23
- Tumor-to-organ ratio, Heart ([1]; 0.3 h): 1.91±0.43
- Tumor-to-organ ratio, Intestine ([1]; 0.3 h): 0.66±0.07
- Tumor-to-organ ratio, Kidney ([1]; 0.3 h): 0.51±0.12
- Tumor-to-organ ratio, Liver ([1]; 0.3 h): 0.72±0.12
- Tumor-to-organ ratio, Lung ([1]; 0.3 h): 0.72±0.10
- Tumor-to-organ ratio, Muscle ([1]; 0.3 h): 3.04±0.68
- Tumor-to-organ ratio, Spleen ([1]; 0.3 h): 0.71±0.07
- Tumor-to-organ ratio, Stomach ([1]; 0.3 h): 0.54±0.13
- Tumor-to-organ ratio, Blood ([1]; 1 h): 1.38±0.48
- Tumor-to-organ ratio, Bone ([1]; 1 h): 2.12±1.17
- Tumor-to-organ ratio, Heart ([1]; 1 h): 2.48±0.75
- Tumor-to-organ ratio, Intestine ([1]; 1 h): 0.60±0.19
- Tumor-to-organ ratio, Kidney ([1]; 1 h): 0.75±0.28
- Tumor-to-organ ratio, Liver ([1]; 1 h): 0.89±0.27
- Tumor-to-organ ratio, Lung ([1]; 1 h): 1.19±0.43
- Tumor-to-organ ratio, Muscle ([1]; 1 h): 6.11±1.80
- Tumor-to-organ ratio, Spleen ([1]; 1 h): 1.36±0.38
- Tumor-to-organ ratio, Stomach ([1]; 1 h): 0.40±0.20
- whole-body retention ([1]; 1 h): 39.58 ± 2.91 % ID
- effect of unlabeled IA co-injection on tumor uptake ([1]; 1 h, 0, 10 and 200 μg unlabeled IA): blocked by unlabeled IA in a concentration dependent manner
- tumor uptake with co-injection of antagonist ([1]; 1 h): 0.68 ± 0.06 % ID/g
- tumor uptake [1]: 3.17±0.52 % ID/g
- Tumor-to-organ ratio, Blood ([1]; 2 h): 2.19±0.18
- Tumor-to-organ ratio, Bone ([1]; 2 h): 2.46±0.19
- Tumor-to-organ ratio, Heart ([1]; 2 h): 3.23±0.48
- Tumor-to-organ ratio, Intestine ([1]; 2 h): 0.57±0.07
- Tumor-to-organ ratio, Kidney ([1]; 2 h): 0.85±0.08
- Tumor-to-organ ratio, Liver ([1]; 2 h): 1.02±0.12
- Tumor-to-organ ratio, Lung ([1]; 2 h): 1.50±0.09
- Tumor-to-organ ratio, Muscle ([1]; 2 h): 4.68±0.31
- Tumor-to-organ ratio, Spleen ([1]; 2 h): 1.30±0.12
- Tumor-to-organ ratio, Stomach ([1]; 2 h): 0.43±0.11
- Tumor-to-organ ratio, Blood ([1]; 4 h): 17.11±5.18
- Tumor-to-organ ratio, Bone ([1]; 4 h): 4.78±1.07
- Tumor-to-organ ratio, Heart ([1]; 4 h): 7.62±1.99
- Tumor-to-organ ratio, Intestine ([1]; 4 h): 0.46±0.15
- Tumor-to-organ ratio, Kidney ([1]; 4 h): 1.22±0.32
- Tumor-to-organ ratio, Liver ([1]; 4 h): 1.59±0.72
- Tumor-to-organ ratio, Lung ([1]; 4 h): 2.47±0.49
- Tumor-to-organ ratio, Muscle ([1]; 4 h): 7.84±1.78
- Tumor-to-organ ratio, Spleen ([1]; 4 h): 2.83±0.81
- Tumor-to-organ ratio, Stomach ([1]; 4 h): 1.53±0.80
- whole-body retention ([1]; 4 h): 27.25 ± 3.67 % ID
- excretion route [1]: excreted primarily via the renal system
- receptor-bindability (% bound to αvβ3) (human integrin αvβ3): 78.02 ± 13.48%
- % of 99mTc radioactivity associated with 99mTcO4−1 [2]: 3%
- % intact when incubated in serum [2]: 84%

Compound: ^99mTc PDA (tricin)/HYNIC-IAC [P2]
- stability in PBS (Stability in PBS): stable
- accumulation in liver and intestine compared with P1 ([1]; 4-h period): significantly higher accumulation
- Tumor-to-organ ratio, Blood ([1]; 1 h): 1.83±0.16
- Tumor-to-organ ratio, Bone ([1]; 1 h): 1.48±0.37
- Tumor-to-organ ratio, Heart ([1]; 1 h): 2.64±0.36
- Tumor-to-organ ratio, Intestine ([1]; 1 h): 0.15±0.01
- Tumor-to-organ ratio, Kidney ([1]; 1 h): 0.62±0.05
- Tumor-to-organ ratio, Liver ([1]; 1 h): 0.46±0.27
- Tumor-to-organ ratio, Lung ([1]; 1 h): 0.83±0.22
- Tumor-to-organ ratio, Muscle ([1]; 1 h): 3.85±1.64
- Tumor-to-organ ratio, Spleen ([1]; 1 h): 1.09±0.15
- Tumor-to-organ ratio, Stomach ([1]; 1 h): 0.40±0.12
- whole-body retention ([1]; 1 h): 57.84 ± 5.15 % ID
- tumor uptake with co-injection of antagonist ([1]; 1 h): 0.96 ± 0.30 % ID/g
- tumor uptake [1]: 2.13±0.17 % ID/g
- Tumor-to-organ ratio, Blood ([1]; 2 h): 2.58±0.25
- Tumor-to-organ ratio, Bone ([1]; 2 h): 2.73±0.54
- Tumor-to-organ ratio, Heart ([1]; 2 h): 3.85±0.57
- Tumor-to-organ ratio, Intestine ([1]; 2 h): 0.11±0.02
- Tumor-to-organ ratio, Kidney ([1]; 2 h): 0.81±0.07
- Tumor-to-organ ratio, Liver ([1]; 2 h): 0.45±0.30
- Tumor-to-organ ratio, Lung ([1]; 2 h): 1.34±0.51
- Tumor-to-organ ratio, Muscle ([1]; 2 h): 5.75±1.56
- Tumor-to-organ ratio, Spleen ([1]; 2 h): 1.95±0.27
- Tumor-to-organ ratio, Stomach ([1]; 2 h): 0.29±0.09
- Tumor-to-organ ratio, Blood ([1]; 4 h): 3.15±0.25
- Tumor-to-organ ratio, Bone ([1]; 4 h): 3.76±1.36
- Tumor-to-organ ratio, Heart ([1]; 4 h): 3.88±0.90
- Tumor-to-organ ratio, Intestine ([1]; 4 h): 0.07±0.00
- Tumor-to-organ ratio, Kidney ([1]; 4 h): 0.78±0.04
- Tumor-to-organ ratio, Liver ([1]; 4 h): 0.40±0.17
- Tumor-to-organ ratio, Lung ([1]; 4 h): 2.71±0.95
- Tumor-to-organ ratio, Muscle ([1]; 4 h): 6.33±1.57
- Tumor-to-organ ratio, Spleen ([1]; 4 h): 1.54±0.40
- Tumor-to-organ ratio, Stomach ([1]; 4 h): 0.27±0.05
- whole-body retention ([1]; 4 h): 54.04 ± 3.57 % ID
- radioactivity at 1 h remained in the tumor at 4 h ([1]; 4 h relative to 1 h): 62%
- excretion route [1]: excreted to a larger extent via the hepatobiliary system
- receptor-bindability (% bound to αvβ3) (human integrin αvβ3): 51.05 ± 14.05%
- % of 99mTc radioactivity associated with 99mTcO4−1 [2]: 9%
- % intact when incubated in serum [2]: 77%

Compound: CC(C)(CN)CNC(=O)NCCS(=O)(=O)N[C@@H](CNC(=O)c1ccc(OCCNC2=NCCCN2)cc1)C(=O)O.Cl [IAC, 4-[2-(3,4,5,6-tetrahydropyrimidin-2-ylamino)-ethyloxy]benzoyl-2-(S)-[N-(3-aminoneopenta-1-carbamyl)]-aminoethylsulfonylamino-β-alanine hydrochloride]
- IC50 (αvβ3): 2.94 nM
- pKa [3]: ~ 12
